Experimental data published in ChEMBL document CHEMBL1909504, “New series of isoniazid hydrazones linked with electron-withdrawing substituents” (Eur J Med Chem, 2011).
pIC50: −log10 of the molar value. In brackets after ≈: the same amount, converted by molar mass.

Assays:
Mycobacterium avium [1] = assay: Antimycobacterial activity against Mycobacterium avium CNTC My 330/88 after 14 days; type: functional; details: CNTC My 330/88, 336 h
Summary of the method: (§1)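 Sula semi-synthetic medium at 37 °C. Compounds were dissolved in DMSO (max. 5% DMSO in water) and added to the medium at 1000, 500, 250, 125, 62, 31, 16, 8, 4, 2 and 1 μmol L⁻¹. MIC was read after 7, 14 and 21 days of incubation at 37 °C. Strains came from the Czech National Collection of Type Cultures.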

Mycobacterium kansasii [2] = assay: Antimycobacterial activity against Mycobacterium kansasii 6509/96 isolate after 7 days; type: functional; details: 6509/96, 168 h
Summary of the method: (§2)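 MIC in Sula semi-synthetic medium at 37 °C. M. kansasii 6509/96 is a clinical isolate; M. kansasii CNTC My 235/80 comes from the Czech national collection. Compounds were dissolved in DMSO (max. 5% DMSO in water) and tested at 1000, 500, 250, 125, 62, 31, 16, 8, 4, 2 and 1 μmol L⁻¹. MIC was read after 7, 14 and 21 days.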

[3] = tested on: Mycobacterium tuberculosis; assay: Antimycobacterial activity against Mycobacterium tuberculosis CNTC My 331/88 ATCC 27294 after 14 days; type: functional; details: CNTC My 331/88 ATCC 27294, 336 h; summary of the method: as §1
[4] = tested on: Mycobacterium tuberculosis; assay: Antimycobacterial activity against Mycobacterium tuberculosis CNTC My 331/88 ATCC 27294 after 21 days; type: functional; details: CNTC My 331/88 ATCC 27294, 504 h; summary of the method: as §1
Mycobacterium kansasii [5] = assay: Antimycobacterial activity against Mycobacterium kansasii 6509/96 isolate after 21 days; type: functional; details: 6509/96, 504 h; summary of the method: as §2
Mycobacterium kansasii [6] = assay: Antimycobacterial activity against Mycobacterium kansasii CNTC My 335/80 after 14 days; type: functional; details: 336 h; summary of the method: as §2
Mycobacterium kansasii [7] = assay: Antimycobacterial activity against Mycobacterium kansasii CNTC My 335/80 after 7 days; type: functional; details: 168 h; summary of the method: as §2
Mycobacterium kansasii [8] = assay: Antimycobacterial activity against Mycobacterium kansasii 6509/96 isolate after 14 days; type: functional; details: 6509/96, 336 h; summary of the method: as §2
Mycobacterium avium [9] = assay: Antimycobacterial activity against Mycobacterium avium CNTC My 330/88 after 21 days; type: functional; details: CNTC My 330/88, 504 h; summary of the method: as §1
Mycobacterium kansasii [10] = assay: Antimycobacterial activity against Mycobacterium kansasii CNTC My 335/80 after 21 days; type: functional; details: 504 h; summary of the method: as §2
[11] = Stability of compound in imidazole buffer assessed as pseudo-first order rate constant at pH 7.23 by UV-vis spectroscopic analysis; type: physicochemical
Summary of the method: (§3)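 Hydrolytic stability followed by diode-array UV-vis at 37 ± 0.1 °C on ca. 5×10⁻⁵ mol L⁻¹ solutions. Ionic strength was set to 1 mol L⁻¹ with KCl; buffer pH was checked with a glass electrode. Spectra recorded over 200–500 nm with time. Pseudo-first-order k_obs was fitted from the absorbance-time curve at 267 nm.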

PBMC = assay: Cytotoxicity against human PBMC by MTT assay; type: cell-based
Summary of the method: (§4)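 MTT viability assay in RPMI-1640 without phenol red with 10% FCS and 2 mM L-glutamine, at 37 °C and 5% CO₂. HepG2 seeded at 5×10³ cells/well; fresh human PBMC at 2.0×10⁵ cells/well. After 24 h, cells were exposed overnight in serum-free medium, then given MTT (2 mg mL⁻¹) for 4 h. Formazan dissolved in DMSO, OD540 minus OD620, compared with untreated controls. IC50 taken from dose-response curves; two independent experiments, 4–8 parallels.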

[12] = Stability of compound in methoxyacetate buffer assessed as pseudo-first order rate constant at pH 3.35 by UV-vis spectroscopic analysis; type: physicochemical; summary of the method: as §3
[13] = Stability of compound in 0.1 M KOH buffer assessed as pseudo-first order rate constant at pH 13 by UV-vis spectroscopic analysis; type: physicochemical; summary of the method: as §3
[14] = Stability of compound in 0.005 M HCl buffer assessed as pseudo-first order rate constant at pH 2.3 by UV-vis spectroscopic analysis; type: physicochemical; summary of the method: as §3
[15] = Stability of compound in carbonate buffer assessed as pseudo-first order rate constant at pH 9.71 by UV-vis spectroscopic analysis; type: physicochemical; summary of the method: as §3
[16] = Stability of compound in 0.007 M HCl buffer assessed as pseudo-first order rate constant at pH 2.16 by UV-vis spectroscopic analysis; type: physicochemical; summary of the method: as §3
[17] = Stability of compound in N-Methylmorpholine buffer assessed as pseudo-first order rate constant at pH 7.86 by UV-vis spectroscopic analysis; type: physicochemical; summary of the method: as §3
[18] = Stability of compound in 0.005 M KOH buffer assessed as pseudo-first order rate constant at pH 11.7 by UV-vis spectroscopic analysis; type: physicochemical; summary of the method: as §3
[19] = Stability of compound in phosphate buffer assessed as pseudo-first order rate constant at pH 5.81 by UV-vis spectroscopic analysis; type: physicochemical; summary of the method: as §3
[20] = Stability of compound in 0.001 HCl buffer assessed as pseudo-first order rate constant at pH 3 by UV-vis spectroscopic analysis; type: physicochemical; summary of the method: as §3
[21] = Stability of compound in TRIS buffer assessed as pseudo-first order rate constant at pH 8.92 by UV-vis spectroscopic analysis; type: physicochemical; summary of the method: as §3
[22] = Stability of compound in 0.01 M HCl buffer assessed as pseudo-first order rate constant at pH 2 by UV-vis spectroscopic analysis; type: physicochemical; summary of the method: as §3
[23] = Selectivity index, ratio of IC50 for human HepG2 cells to MIC for Mycobacterium tuberculosis CNTC My 331/88 ATCC 27294; type: functional
Summary of the method: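 HepG2 human hepatoma cells in RPMI-1640 without phenol red with 10% FCS, 2 mM L-glutamine and gentamycin, at 37 °C and 5% CO₂. Seeded at 5×10³ cells/well and grown 24 h, then treated overnight in serum-free medium. Read-out was MTT (4 h), formazan dissolved in DMSO, OD540 minus OD620. IC50 was taken from dose-response curves, two experiments with 4–8 parallels. MIC was measured in Sula medium.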

HepG2 = assay: Cytotoxicity against human HepG2 cells by MTT assay; type: cell-based; summary of the method: as §4
[24] = Stability of compound in 0.0005 HCl buffer assessed as pseudo-first order rate constant at pH 3.3 by UV-vis spectroscopic analysis; type: physicochemical; summary of the method: as §3
[25] = Stability of compound in acetate buffer assessed as pseudo-first order rate constant at pH 4.55 by UV-vis spectroscopic analysis; type: physicochemical; summary of the method: as §3

| Compound | MIC (Mycobacterium avium [1]) | MIC (Mycobacterium kansasii [2]) | MIC [3] | MIC [4] | MIC (Mycobacterium kansasii [5]) | MIC (Mycobacterium kansasii [6]) | MIC (Mycobacterium kansasii [7]) | MIC (Mycobacterium kansasii [8]) | MIC (Mycobacterium avium [9]) | MIC (Mycobacterium kansasii [10]) | further results |
| --- | --- | --- | --- | --- | --- | --- | --- | --- | --- | --- | --- |
| O=C(N/N=C/Nc1cccc(O)c1)c1ccncc1 | 500 µM (≈ 128 µg/mL) | 16 µM (≈ 4.1 µg/mL) | 2 µM (≈ 0.513 µg/mL) | 2 µM (≈ 0.513 µg/mL) | 32 µM (≈ 8.2 µg/mL) | 1000 µM (≈ 256 µg/mL) | 250 µM (≈ 64.1 µg/mL) | 32 µM (≈ 8.2 µg/mL) | 500 µM (≈ 128 µg/mL) | 1000 µM (≈ 256 µg/mL) | – |
| O=C(N/N=C/Nc1ccc(Cl)c(Cl)c1)c1ccncc1 | 250 µM (≈ 77.3 µg/mL) | 8 µM (≈ 2.47 µg/mL) | 1 µM (≈ 0.309 µg/mL) | 2 µM (≈ 0.618 µg/mL) | 16 µM (≈ 4.95 µg/mL) | 500 µM (≈ 155 µg/mL) | 250 µM (≈ 77.3 µg/mL) | 16 µM (≈ 4.95 µg/mL) | 250 µM (≈ 77.3 µg/mL) | 500 µM (≈ 155 µg/mL) | – |
| O=C(N/N=C/Nc1cccc(C(F)(F)F)c1)c1ccncc1 | 500 µM (≈ 154 µg/mL) | 16 µM (≈ 4.93 µg/mL) | 1 µM (≈ 0.308 µg/mL) | 1 µM (≈ 0.308 µg/mL) | 32 µM (≈ 9.86 µg/mL) | 250 µM (≈ 77.1 µg/mL) | 125 µM (≈ 38.5 µg/mL) | 16 µM (≈ 4.93 µg/mL) | 1000 µM (≈ 308 µg/mL) | 1000 µM (≈ 308 µg/mL) | – |
| O=C(N/N=C/Nc1ccc(Br)c(F)c1)c1ccncc1 | 250 µM (≈ 84.3 µg/mL) | 8 µM (≈ 2.7 µg/mL) | 1 µM (≈ 0.337 µg/mL) | 1 µM (≈ 0.337 µg/mL) | 16 µM (≈ 5.39 µg/mL) | 250 µM (≈ 84.3 µg/mL) | 62.5 µM (≈ 21.1 µg/mL) | 8 µM (≈ 2.7 µg/mL) | 250 µM (≈ 84.3 µg/mL) | 250 µM (≈ 84.3 µg/mL) | Activity [11]: 0.000013 s⁻¹; pIC50 (PBMC): 3.49; Activity [12]: 0.000425 s⁻¹; Activity [13]: 0.0000691 s⁻¹; Activity [14]: 0.0017 s⁻¹; Activity [15]: 0.0000445 s⁻¹; Activity [16]: 0.00192 s⁻¹; Activity [17]: 0.000012 s⁻¹; Activity [18]: 0.00011 s⁻¹; Activity [19]: 0.000071 s⁻¹; Activity [20]: 0.000514 s⁻¹; Activity [21]: 0.000055 s⁻¹; Activity [22]: 0.00285 s⁻¹; Ratio [23]: 162; pIC50 (HepG2): 3.79; Activity [24]: 0.000322 s⁻¹; Activity [25]: 0.000114 s⁻¹ |
| O=C(N/N=C/Nc1cccc(F)c1)c1ccncc1 | 500 µM (≈ 129 µg/mL) | 16 µM (≈ 4.13 µg/mL) | 1 µM (≈ 0.258 µg/mL) | 1 µM (≈ 0.258 µg/mL) | 16 µM (≈ 4.13 µg/mL) | 1000 µM (≈ 258 µg/mL) | 125 µM (≈ 32.3 µg/mL) | 16 µM (≈ 4.13 µg/mL) | 1000 µM (≈ 258 µg/mL) | > 1000 µM | – |
| O=C(N/N=C/Nc1cccc(Br)c1)c1ccncc1 | 250 µM (≈ 79.8 µg/mL) | 8 µM (≈ 2.55 µg/mL) | 1 µM (≈ 0.319 µg/mL) | 1 µM (≈ 0.319 µg/mL) | 16 µM (≈ 5.11 µg/mL) | 1000 µM (≈ 319 µg/mL) | 250 µM (≈ 79.8 µg/mL) | 8 µM (≈ 2.55 µg/mL) | 500 µM (≈ 160 µg/mL) | 1000 µM (≈ 319 µg/mL) | – |
| O=C(N/N=C/Nc1ccc(F)cc1)c1ccncc1 | 250 µM (≈ 64.6 µg/mL) | 8 µM (≈ 2.07 µg/mL) | 1 µM (≈ 0.258 µg/mL) | 2 µM (≈ 0.517 µg/mL) | 8 µM (≈ 2.07 µg/mL) | 1000 µM (≈ 258 µg/mL) | 250 µM (≈ 64.6 µg/mL) | 8 µM (≈ 2.07 µg/mL) | 500 µM (≈ 129 µg/mL) | > 1000 µM | – |
| O=C(N/N=C/Nc1ccc(O)cc1)c1ccncc1 | 500 µM (≈ 128 µg/mL) | 32 µM (≈ 8.2 µg/mL) | 4 µM (≈ 1.03 µg/mL) | 8 µM (≈ 2.05 µg/mL) | 62.5 µM (≈ 16 µg/mL) | 500 µM (≈ 128 µg/mL) | 250 µM (≈ 64.1 µg/mL) | 62.5 µM (≈ 16 µg/mL) | 500 µM (≈ 128 µg/mL) | 500 µM (≈ 128 µg/mL) | – |
| O=C(N/N=C/Nc1cccc([N+](=O)[O-])c1)c1ccncc1 | 250 µM (≈ 71.3 µg/mL) | 8 µM (≈ 2.28 µg/mL) | 2 µM (≈ 0.571 µg/mL) | 2 µM (≈ 0.571 µg/mL) | 16 µM (≈ 4.56 µg/mL) | 250 µM (≈ 71.3 µg/mL) | 125 µM (≈ 35.7 µg/mL) | 16 µM (≈ 4.56 µg/mL) | 500 µM (≈ 143 µg/mL) | 500 µM (≈ 143 µg/mL) | – |
| O=C(N/N=C/Nc1ccc(F)c(F)c1)c1ccncc1 | 250 µM (≈ 69.1 µg/mL) | 8 µM (≈ 2.21 µg/mL) | 2 µM (≈ 0.552 µg/mL) | 2 µM (≈ 0.552 µg/mL) | 32 µM (≈ 8.84 µg/mL) | 500 µM (≈ 138 µg/mL) | 250 µM (≈ 69.1 µg/mL) | 16 µM (≈ 4.42 µg/mL) | 250 µM (≈ 69.1 µg/mL) | 1000 µM (≈ 276 µg/mL) | – |
